This is an account of results in ChEMBL document CHEMBL4138128, “Structural design, synthesis and pharmacological evaluation of thiazoles against Trypanosoma cruzi” (Eur J Med Chem, 2017).

One data set addresses Cruzipain (Trypanosoma cruzi, UniProt P25779). The experiment in a line: Inhibition of recombinant Trypanosoma cruzi cruzain preincubated for 10 mins followed by Z-FR-AMC substrate addition measured for 5 mins at 12 secs time interval by flow cytometry relative to control. The method, boiled down: (§1)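 Cruzain 0.5 nM in 0.1 M sodium acetate pH 5.5, 1 mM beta-mercaptoethanol, 0.01% Triton X-100, 25 °C; 10 min preincubation, then Z-FR-AMC 2.5 µM (Km 1 µM). Fluorescence (ex 340, em 440) read continuously 5 min; initial rates versus DMSO control. Screens at 10 µM, two independent runs in triplicate; IC50 from at least seven concentrations, four-parameter fit, at least two curves.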
On the technique in general: A flow cytometer gives signals particle by particle.

Data set [1] concerns the target Cruzipain (Trypanosoma cruzi) (UniProt P25779). Put plainly: Inhibition of recombinant Trypanosoma cruzi cruzain at 10 uM preincubated for 10 mins followed by Z-FR-AMC substrate addition measured for 5 mins at 12 secs time interval by […] relative to control. In outline: as §1
Data set [2] in a line: Solubility of the compound in pH 5.5 sodium acetate buffer at 10 uM. The settings on record: pH 5.5, 10 µM.
Data set [3] in a line: Cytotoxicity against mouse J774 cells assessed as reduction in cell viability after 72 hrs by alamar blue assay. It counts as cell-based. In outline: (§2)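 H9c2 or J774 cells (1 x 10^4/well) in DMEM/10% FBS preincubated 24 h, then exposed 72 h to six concentrations (0.41 to 100 µM) in triplicate, DMSO under 1%. Viability by AlamarBlue, read after 6 h at 570/600 nm; CC50 from three independent experiments; gentian violet positive control.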
A general note: Alamar Blue is a resazurin reagent that responds to reducing activity.

Data set [4] is described as follows: Cytotoxicity against rat H9c2 cells assessed as reduction in cell viability after 72 hrs by alamar blue assay. Format: cell-based. In outline:
as §2

The test system of data set [5] is Trypanosoma cruzi. The experiment in a line: Antitrypanosomal activity against bloodstream trypomastigote stage of Trypanosoma cruzi Y infected in monkey LLC-MK2 cells assessed as reduction in parasite motility measured after 24 hrs by neubauer chamber method. It counts as functional, organism-based. The settings on record: LLC-MK2, 24 h. The method, boiled down:
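Y strain trypomastigotes from LLC-MK2 supernatants, 4x10^5/well, incubated 24 h at 37°C, 5% CO2 with five concentrations; viable parasites counted by motility in Neubauer chamber. Inhibition versus untreated cultures; IC50 by non-linear regression; benznidazole reference.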

Data set [6] concerns Trypanosoma cruzi. Put plainly: Antitrypanosomal activity against Trypanosoma cruzi Y trypomastigotes infected in mouse J774 cells measured after […] by contrast phase microscopic method. Format: functional, organism-based.
Data set [7] is described as follows: Cytotoxicity against mouse J774 cells. It counts as cell-based. In outline:
as §2

Bounds are passed on as bounds.

Chain of Cruzipain (Trypanosoma cruzi) (P25779 123-467 limits assumed): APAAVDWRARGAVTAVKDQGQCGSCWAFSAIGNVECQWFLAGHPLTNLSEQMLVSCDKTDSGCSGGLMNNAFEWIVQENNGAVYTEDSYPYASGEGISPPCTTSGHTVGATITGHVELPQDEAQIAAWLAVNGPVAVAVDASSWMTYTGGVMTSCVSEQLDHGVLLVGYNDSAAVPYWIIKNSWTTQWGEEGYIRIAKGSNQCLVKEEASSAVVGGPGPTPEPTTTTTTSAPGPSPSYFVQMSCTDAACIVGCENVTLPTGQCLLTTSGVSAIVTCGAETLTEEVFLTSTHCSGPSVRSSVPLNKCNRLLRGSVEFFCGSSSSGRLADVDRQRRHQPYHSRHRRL
Chain of Cruzipain (P25779 whole entry): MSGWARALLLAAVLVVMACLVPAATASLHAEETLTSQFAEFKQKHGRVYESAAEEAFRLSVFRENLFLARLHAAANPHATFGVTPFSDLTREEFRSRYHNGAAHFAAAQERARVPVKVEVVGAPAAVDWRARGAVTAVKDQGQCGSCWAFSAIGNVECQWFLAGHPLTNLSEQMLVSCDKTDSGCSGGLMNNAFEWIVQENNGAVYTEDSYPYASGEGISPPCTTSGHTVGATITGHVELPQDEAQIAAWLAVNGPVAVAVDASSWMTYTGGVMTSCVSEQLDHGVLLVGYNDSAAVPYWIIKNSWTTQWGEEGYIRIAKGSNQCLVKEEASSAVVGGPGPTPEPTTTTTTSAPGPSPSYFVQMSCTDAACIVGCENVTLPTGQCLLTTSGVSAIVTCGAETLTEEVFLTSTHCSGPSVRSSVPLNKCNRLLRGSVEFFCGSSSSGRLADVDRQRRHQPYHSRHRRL

The term IC50 denotes the concentration needed to halve the response being measured. In general, inhibition refers to the change of the read-out against control, counted positive when it falls. The term CC50 denotes the concentration giving 50% cytotoxicity. On to `C/C(=N\Nc1nc(C)cs1)c1ccc(Cl)c(Cl)c1`, for which the IC50 amounted to 0.6 µM at Cruzipain and 17.1 µM with Trypanosoma cruzi [5]. Also, in data set [1], the inhibition turned out to be 97%. Further, the solubility result in data set [2] was “Soluble”. In addition, the half-maximal cytotoxic concentration (CC50) at 72 h is 33.7 µM in data set [3] and 26.1 µM in data set [4].

For the compound `C/C(=N\N=c1\scc(-c2ccccc2)n1C)c1ccc(Cl)c(Cl)c1`, the inhibition in data set [1] came out at 12%. The solubility entry in data set [2] is “Soluble”. The CC50 at 72 h in data set [3] and in data set [4] was over 50 µM each time. The concentration for half-maximal inhibition (IC50) in the data set with Trypanosoma cruzi [5] is over 50 µM.

Consider `C/C(=N\Nc1nc(-c2ccc(Cl)cc2Cl)cs1)c1ccc(Cl)c(Cl)c1`, for which, in data set [1], the inhibition was determined as 35%. Further, the solubility result in data set [2] is on record as “Soluble”. For the same compound, the half-maximal cytotoxic concentration (CC50) at 72 h in data set [3] and in data set [4] was over 50 µM each time. In the data set with Trypanosoma cruzi [5], the IC50 was over 50 µM.

`C/C(=N\Nc1nc(-c2ccccc2)c(C)s1)c1ccc(Cl)c(Cl)c1`: in data set [1], the inhibition worked out at 76%. Moreover, in data set [2], the solubility result is “Soluble”. The CC50 at 72 h in data set [3] and in data set [4] was over 50 µM in each case. Moreover, the IC50 in the data set with Trypanosoma cruzi [5] came to 17.8 µM.

For `C/C(=N\Nc1nc(C)c(C)s1)c1ccc(Cl)c(Cl)c1`, the figures for the half-maximal inhibitory concentration (IC50) on Cruzipain and with Trypanosoma cruzi [5] were 9 µM and 10.5 µM, respectively. Also, the inhibition in data set [1] is 84%. For the same compound, the solubility result in data set [2] was “Soluble”. In addition, the 50% cytotoxic concentration (CC50) at 72 h is 41.8 µM in data set [3] and over 50 µM in data set [4].

For `COc1ccc(-c2csc(N/N=C(\C)c3ccc(Cl)c(Cl)c3)n2)cc1`, in data set [1], the inhibition stood at 41%. Further, in data set [2], the solubility entry was “Soluble”. Moreover, the 50% cytotoxic concentration (CC50) at 72 h in data set [3] and in data set [4] was over 50 µM throughout. In the data set on Trypanosoma cruzi [5], the 50% inhibitory concentration (IC50) worked out at 17.1 µM.

As for `C/C(=N\Nc1nc(-c2ccc(-c3ccccc3)cc2)cs1)c1ccc(Cl)c(Cl)c1`, in data set [1], the inhibition worked out at 44%. For the same compound, the solubility result in data set [2] was “Soluble”. Moreover, the CC50 at 72 h in data set [3] and in data set [4] was over 50 µM each time. Besides, the half-inhibitory concentration (IC50) with Trypanosoma cruzi [5] is over 50 µM.

On to `C/C(=N\Nc1nc(-c2ccc(Br)cc2)cs1)c1ccc(Cl)c(Cl)c1`, for which the inhibition in data set [1] was 43%. In addition, the solubility result in data set [2] is “Soluble”. The CC50 at 72 h in data set [3] and in data set [4] was over 50 µM each time. The IC50 in the data set with Trypanosoma cruzi [5] is over 50 µM.

On to `CN(C)c1ccc(C(=C2C=CC(=[N+](C)C)C=C2)c2ccc(N(C)C)cc2)cc1` [GENTIAN VIOLET], for which the half-maximal cytotoxic concentration (CC50) at 72 h in data set [4] is 1.5 µM.

As for `C/C(=N\Nc1nc(-c2cccc([N+](=O)[O-])c2)cs1)c1ccc(Cl)c(Cl)c1`, the solubility entry in data set [2] is “Soluble”. In addition, the CC50 at 72 h in data set [3] and in data set [4] was over 50 µM throughout. Besides, the IC50 in the data set with Trypanosoma cruzi [5] is over 50 µM.

As to `C/C(=N\Nc1nc(-c2ccncc2)cs1)c1ccc(Cl)c(Cl)c1`, in data set [1], the inhibition was 32%. Further, the solubility result in data set [2] is “Soluble”. Besides, the cytotoxic concentration (CC50) at 72 h in data set [3] came out at 39.8 µM; in data set [4] it was 41.9 µM. Also, the IC50 with Trypanosoma cruzi [5] is 16.8 µM.

On to `C/C(=N\Nc1nc(-c2ccccc2)cs1)c1ccc(Cl)c(Cl)c1`, for which the inhibition in data set [1] was found to be 59%. Besides, in data set [2], the solubility entry is listed as “Soluble”. Also, the CC50 at 72 h in data set [3] and in data set [4] was over 50 µM in each case. In addition, the IC50 in the data set with Trypanosoma cruzi [5] is over 50 µM.

`C/C(=N\N=C(\N)S)c1ccc(Cl)c(Cl)c1` had a concentration for half-maximal inhibition (IC50) in the data set on Trypanosoma cruzi [6] of 7.1 µM. Further, the CC50 in data set [7] was over 100 µM.

For `C/C(=N\Nc1nc(-c2ccc3ccccc3c2)cs1)c1ccc(Cl)c(Cl)c1`, the inhibition in data set [1] was determined as 44%. Besides, the solubility result in data set [2] is “Soluble”. Also, the cytotoxic concentration (CC50) at 72 h in data set [3] and in data set [4] was over 50 µM throughout. Moreover, the IC50 with Trypanosoma cruzi [5] is over 50 µM.

With `C/C(=N\Nc1nc(-c2ccc([N+](=O)[O-])cc2)cs1)c1ccc(Cl)c(Cl)c1`, the solubility entry in data set [2] is given as “Soluble”. Moreover, the CC50 at 72 h in data set [3] and in data set [4] was over 50 µM in each case. For the same compound, the concentration for half-maximal inhibition (IC50) with Trypanosoma cruzi [5] is over 50 µM.

As for `C/C(=N\Nc1nc(CCl)cs1)c1ccc(Cl)c(Cl)c1`, in data set [1], the inhibition was determined as 50%. In addition, the solubility result in data set [2] is reported as “Soluble”. For the same compound, the CC50 at 72 h in data set [3] and in data set [4] was over 50 µM throughout. Besides, the IC50 with Trypanosoma cruzi [5] was over 50 µM.

For the compound `C/C(=N\Nc1nc(-c2ccc(C)cc2)cs1)c1ccc(Cl)c(Cl)c1`, the inhibition in data set [1] amounted to 75%. In data set [2], the solubility result is “Soluble”. In addition, the CC50 at 72 h in data set [3] and in data set [4] was over 50 µM throughout. Besides, the half-maximal inhibitory concentration (IC50) with Trypanosoma cruzi [5] was found to be 47.7 µM.

With `C/C(=N\Nc1nc(-c2ccc(Cl)c(Cl)c2)cs1)c1ccc(Cl)c(Cl)c1`, in data set [2], the solubility entry is “Soluble”. Further, the 50% cytotoxic concentration (CC50) at 72 h in data set [3] and in data set [4] was over 50 µM throughout. Moreover, in the data set on Trypanosoma cruzi [5], the IC50 is over 50 µM.

With `C/C(=N\Nc1nc(-c2ccc(Cl)cc2)cs1)c1ccc(Cl)c(Cl)c1`, in data set [1], the inhibition is 31%. Moreover, in data set [2], the solubility entry was “Soluble”. In addition, the CC50 at 72 h in data set [3] and in data set [4] was over 50 µM throughout. The concentration for half-maximal inhibition (IC50) with Trypanosoma cruzi [5] was over 50 µM.

`C/C(=N\Nc1nc(-c2ccc(Br)cc2)c(C)s1)c1ccc(Cl)c(Cl)c1`: the inhibition in data set [1] came out at 74%. The solubility result in data set [2] is listed as “Soluble”. For the same compound, the CC50 at 72 h in data set [3] and in data set [4] was over 50 µM each time. Further, in the data set with Trypanosoma cruzi [5], the IC50 amounted to 19.1 µM.

With `C/C(=N\Nc1nc(-c2ccc(Cl)c(Cl)c2Cl)cs1)c1ccc(Cl)c(Cl)c1`, the inhibition in data set [1] was determined as 38%. The solubility result in data set [2] is reported as “Soluble”. Also, the cytotoxic concentration (CC50) at 72 h amounted to 21.3 µM in data set [3] and 17 µM in data set [4]. The IC50 with Trypanosoma cruzi [5] is 6 µM.

Regarding `C/C(=N\N=c1\scc(-c2ccccc2)n1-c1ccccc1)c1ccc(Cl)c(Cl)c1`, the inhibition in data set [1] was 31%. Besides, the solubility entry in data set [2] was “Soluble”. Also, the CC50 at 72 h in data set [3] and in data set [4] was over 50 µM each time. Moreover, the IC50 with Trypanosoma cruzi [5] is over 50 µM.

`C/C(=N\Nc1nc(-c2ccc(F)cc2)cs1)c1ccc(Cl)c(Cl)c1`: the inhibition in data set [1] amounted to 32%. For the same compound, the solubility result in data set [2] is listed as “Soluble”. Besides, the CC50 at 72 h in data set [3] and in data set [4] was over 50 µM in each case. Besides, the IC50 with Trypanosoma cruzi [5] was over 50 µM.
